The list is not random: actives were taken first. Their share in the collection is about 6.4%.
WT yeast gro inh: growth inhibition of WT yeast, mitochondrial fusion screen; AID 1362; 190,000 tested, 2.1% active; mitochondrial fusion phenotypic screen, WT strain; inhibition, % at 10 µM; in the data active = inhibition above about 58%; tested in S. cerevisiae
MPTP block: inhibitors of mitochondrial permeability transition pore; AID 602449; isolated mouse mitochondria, Ca2+ swelling absorbance, 30 min; 360,000 tested, 1.4% active; inhibition, % at 10 µM;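 active = inhibition of 50% or more, scaled per plate between neutral and stimulator controls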;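 also: 0% = DMSO wells given calcium and 100% = 1 mM EGTA wells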
EBV gp42 inh: EBV gp42 inhibition | AID 1085 | inhibition, % (tested at 21.74 µM) | 220,000 tested, 0.42% active | Fluorescence polarization binding assay, mP read-out | Q1HVG2; in the data active = inhibition above about 50%
Target sequence (Q1HVG2 whole entry, looked up): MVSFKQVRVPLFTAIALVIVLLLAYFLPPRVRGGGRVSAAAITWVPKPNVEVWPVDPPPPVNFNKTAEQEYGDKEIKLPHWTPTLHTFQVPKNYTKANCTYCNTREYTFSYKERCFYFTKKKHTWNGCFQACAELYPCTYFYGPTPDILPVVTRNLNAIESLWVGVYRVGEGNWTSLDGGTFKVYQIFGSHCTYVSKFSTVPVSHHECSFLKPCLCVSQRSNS
GRIN3A LBD mod: modulates the human NR3A ligand-binding domain | NR3A LBD differential scanning fluorimetry, Tm shift; 0% = protein alone, 100% = glycine-bound protein | Tm shift relative to glycine control, % at 25 µM | 340,000 tested, 2.5% active;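 active = melting temperature shift of at least 10% of the positive control shift, at one fixed dose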
TbMetRS inhib: Trypanosoma brucei MetRS inhibition; purified T. brucei MetRS, ATP depletion, Kinase-Glo luminescence; inhibition, % at 11.9 µM; 360,000 tested, 0.4% active; AID 624268;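 active = inhibition above a per-plate cutoff of the control wells' mean inhibition plus 3 SD, cut at about 5.5% in these data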;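 also: 0% = DMSO wells median and 100% = median of wells with control inhibitor compound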
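assay system = parasite MetRS enzyme | timing = 15 min preincubation, 2 h reaction, all 25 °C | evaluation = percent inhibition relative to median high and low control wells | medium = HEPES buffer containing pyrophosphatase, BSA, spermine, DTT | compound = single dose, 11.9 µM final nominal, 0.9% final DMSO | detection = Kinase-Glo luminescence, ATP depletion format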
CHOP inh: CHOP inhibition in unfolded protein response. CHO-K1 CHOP-promoter luciferase, tunicamycin-induced, 15-18 h. inhibition, % at 10 µM. 220,000 tested, 3.8% active;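 active = compounds that reduced the stress-induced luciferase reporter signal by more than about 70% of percent inhibition, limit read from the data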;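 also: 0% = tunicamycin plus vehicle and 100% = wells without tunicamycin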
* = called active by the depositor.

How did COc1ccccc1OCC(O)COC(N)=O (stereo not drawn) do in these assays?
WT yeast gro inh: -5; MPTP block: 0; EBV gp42 inh: 2; GRIN3A LBD mod: 13*; TbMetRS inhib: -1; CHOP inh: 15

Results for Cc1nc2ccccn2c1C(=O)N/N=C/c1ccccc1[N+](=O)[O-] ?
WT yeast gro inh: 3; MPTP block: 1; EBV gp42 inh: -19; GRIN3A LBD mod: -19; TbMetRS inhib: 0; CHOP inh: -11

What do the screens show for `Nc1nc(Nc2ccccc2)nc(NCc2ccccc2)c1[N+](=O)[O-]`?
MPTP block: 11; EBV gp42 inh: -4; GRIN3A LBD mod: -5; TbMetRS inhib: 0; CHOP inh: 26

What do the screens show for `O=C(CCCN1C(=O)/C(=C\c2ccccc2)SC1=S)Nc1cccc(C(=O)O)c1`?
MPTP block: 1; GRIN3A LBD mod: -2; TbMetRS inhib: 0

Results for CCOC(=O)c1sc2nc(C(C)C)c3c(c2c1N)CC(C)(C)OC3 ?
WT yeast gro inh: -25; MPTP block: 5; EBV gp42 inh: -23; GRIN3A LBD mod: 1; TbMetRS inhib: -1; CHOP inh: 70*

How did COc1cc(NC(=O)c2cccs2)c(C(=O)OCC(=O)c2cc(C)n(-c3ccccc3)c2C)cc1OC do in these assays?
WT yeast gro inh: -6; MPTP block: 0; EBV gp42 inh: -17; GRIN3A LBD mod: 1; TbMetRS inhib: 0; CHOP inh: 85*

Results for Cc1cc(NS(=O)(=O)c2ccc(C(C)C)cc2)no1 ?
MPTP block: 0; GRIN3A LBD mod: 0; TbMetRS inhib: 0

What do the screens show for `CNc1cc([N+](=O)[O-])ccc1N/C=C/C(=O)c1ccc2c(c1)OCO2`?
WT yeast gro inh: 9; MPTP block: 3; EBV gp42 inh: 21; GRIN3A LBD mod: 13*; TbMetRS inhib: -1; CHOP inh: 23

What do the screens show for `CCN(CC)S(=O)(=O)c1ccc(OC)c(NC(=O)COc2ccc3c(C)cc(=O)oc3c2)c1`?
WT yeast gro inh: -8; MPTP block: 3; EBV gp42 inh: -20; GRIN3A LBD mod: 11*; TbMetRS inhib: 0; CHOP inh: -6

What do the screens show for `CCOc1ccccc1N(C(=O)CNC(=O)c1ccco1)C(C(=O)NC(C)(C)C)c1ccncc1` (stereo not drawn)?
WT yeast gro inh: 7; MPTP block: 2; EBV gp42 inh: 0; GRIN3A LBD mod: 395*; TbMetRS inhib: 0; CHOP inh: 25

What do the screens show for `c1ccc2c(c1)[nH]c1nc(SCCN3CCOCC3)nnc12`?
WT yeast gro inh: -10; MPTP block: -2; EBV gp42 inh: -24; GRIN3A LBD mod: 2; TbMetRS inhib: 0; CHOP inh: 5

What do the screens show for `Cc1ccc(S(=O)(=O)N2[C@@H](c3ccc(Br)cc3)C(C(=O)O)=CC[C@H]2c2cccc(C)c2)cc1`?
MPTP block: 1; GRIN3A LBD mod: -7; TbMetRS inhib: 0

Results for CCOC(=O)Nc1ccc(Oc2ccccc2)cc1 ?
WT yeast gro inh: 20; MPTP block: 8; EBV gp42 inh: -19; GRIN3A LBD mod: 2; TbMetRS inhib: 0; CHOP inh: 73*

How did O=C(N/N=C/c1ccc(O)cc1)Nc1cccc2nsnc12 do in these assays?
WT yeast gro inh: 10; MPTP block: 3; EBV gp42 inh: 5; GRIN3A LBD mod: 17*; TbMetRS inhib: 0; CHOP inh: 55

How did CN(/N=C/c1ccc2c(c1)OCO2)c1ccccc1 do in these assays?
WT yeast gro inh: 49; MPTP block: 1; EBV gp42 inh: -3; GRIN3A LBD mod: 11*; TbMetRS inhib: -1; CHOP inh: -9

What do the screens show for `COc1ccc(-c2nc3ccc(C)cn3c2CC2CCCCC2)cc1OC`?
MPTP block: -1; TbMetRS inhib: 0

What do the screens show for `c1csc(C(c2nnnn2C2CCCCC2)N2CCCC3(CCCCC3)C2)c1` (stereo not drawn)?
WT yeast gro inh: 62*; MPTP block: 3; EBV gp42 inh: -14; GRIN3A LBD mod: 2; TbMetRS inhib: 1; CHOP inh: 82*

What do the screens show for `O=C(Cc1nnc(NC(=O)Nc2ccc(F)cc2)s1)Nc1ccccc1`?
WT yeast gro inh: 6; MPTP block: 3; EBV gp42 inh: -13; GRIN3A LBD mod: 25*; TbMetRS inhib: 1; CHOP inh: 24

What do the screens show for `CC1CCCN(C(=O)Cn2nnc(-c3cccnc3)n2)C1` (stereo not drawn)?
WT yeast gro inh: -5; MPTP block: 0; EBV gp42 inh: -4; GRIN3A LBD mod: 1; TbMetRS inhib: -1; CHOP inh: 10

How did N#C/C(=C\c1ccc(N2CCOCC2)c([N+](=O)[O-])c1)c1nc2ccccc2[nH]1 do in these assays?
WT yeast gro inh: 3; MPTP block: 9; EBV gp42 inh: 5; GRIN3A LBD mod: 1; TbMetRS inhib: 0; CHOP inh: 53

How did O=C(Nc1ccc(Nc2ccccc2)cc1)c1c(Cl)cccc1Cl do in these assays?
MPTP block: 2; GRIN3A LBD mod: -1; TbMetRS inhib: 0

What do the screens show for `CCOC(=O)c1c(-c2cccs2)csc1NC(=O)CN1CC(C)OC(C)C1` (stereo not drawn)?
WT yeast gro inh: 56; MPTP block: -2; EBV gp42 inh: -13; GRIN3A LBD mod: 1; TbMetRS inhib: -1; CHOP inh: 84*

Results for O=C(Nc1ccc2nc(-c3cccnc3)[nH]c2c1)c1ccco1 ?
WT yeast gro inh: -2; MPTP block: -1; EBV gp42 inh: -2; GRIN3A LBD mod: -5; TbMetRS inhib: 0; CHOP inh: -9

Results for Cc1ccc(Nc2ncnc(Cl)c2N)cc1 ?
MPTP block: -2; GRIN3A LBD mod: 13*; TbMetRS inhib: 0

What do the screens show for `COc1ccccc1CNC(=O)C1CCC(=O)N(CCCN2CCCC2=O)C1` (stereo not drawn)?
MPTP block: 0; GRIN3A LBD mod: 3; TbMetRS inhib: 0

How did CCC(=O)Nc1ccc(NC(=O)CSc2nc3c(c(=O)n(C)c(=O)n3C)n2CC)cc1 do in these assays?
MPTP block: -1; GRIN3A LBD mod: 1; TbMetRS inhib: 0

How did CSc1ccc(S(=O)(=O)NCc2ccc(Cl)cc2Cl)cc1 do in these assays?
WT yeast gro inh: 53; MPTP block: 7; EBV gp42 inh: -5; GRIN3A LBD mod: -4; TbMetRS inhib: 7.5*; CHOP inh: 89*

How did CSc1nc2c(c(-c3ccc(O)cc3)c1C#N)CCC2 do in these assays?
WT yeast gro inh: 2; MPTP block: 0; EBV gp42 inh: -6; GRIN3A LBD mod: -7; TbMetRS inhib: 0; CHOP inh: 86*

Results for Cc1ccc(/C=C/C(=O)NC2=NCCS2)cc1 ?
WT yeast gro inh: 18; MPTP block: 1; EBV gp42 inh: -1; GRIN3A LBD mod: -1; TbMetRS inhib: -1; CHOP inh: 18

What do the screens show for `CC12CCC(C(=O)Nc3cc(F)ccc3F)(CC1=O)C2(C)C` (stereo not drawn)?
WT yeast gro inh: -4; MPTP block: 0; EBV gp42 inh: -2; GRIN3A LBD mod: -2; TbMetRS inhib: -1; CHOP inh: 0
